Published values from different studies.
ABCB1: ATP-dependent translocase ABCB1 (ABCB1, Homo sapiens, UniProt P08183)

Structure (SMILES) | tested on | test | system | conditions | quantity | value
CC[C@H](C)[C@H](NC(=O)[C@H](Cc1ccccc1)NC(=O)[C@H](Cc1ccc(O)cc1)NC(=O)[C@@H]1CCCN1C(=O)[C@@H](N)Cc1ccc(O)cc1)C(=O)N1CCC[C@H]1C(=O)N[C@@H](CC(C)C)C(=O)N[C@H](CCCCN)C(=O)NCC(=O)NCC(=O)N[C@@H](CCC(=O)O)C(=O)N[C@H](C(=O)N[C@@H](CC(N)=O)C(=O)N[C@@H](CC(C)C)[C@@H](O)CC(=O)N[C@H](C(=O)N[C@@H](C)C(=O)N[C@@H](CCC(=O)O)C(=O)N1CCC[C@@H]1C(=O)N[C@@H](CCCCNC(=O)CCC(=O)O[C@H]1CC[C@@]2(C)C(=CC[C@H]3[C@@H]4CC[C@H]([C@H](C)CCCC(C)C)[C@@]4(C)CC[C@@H]32)C1)C(N)=O)C(C)C)C(C)C | – | – | aqueous buffer | pH 6.5 | thermodynamic solubility | < 1 µg/mL
CCCC(CCC)C(=O)OCC1(CO)C/C(=C\c2ccc(C(F)(F)F)cc2)C(=O)O1 (stereo not drawn) | – | general toxicity | nude mouse | intraperitoneal | MTD | 12 mg/kg/day
C[C@]12CCCN1CC1=NNC(=O)c3cc(F)cc4[nH]c2c1c34 | ABCB1 | – | MDCK-MDR1 | 1 µM | Papp A→B | 24.2 ×10⁻⁶ cm/s
O=C(NCCN1CCCC1)c1cc(-c2ccc(CN3CCOCC3)cc2)nc2ccc(F)cc12 | – | – | male beagle dog, blood | oral, 3 mg/kg | Tmax | 4 h
O=C(O)CSc1nnc(Br)n1-c1ccc(C2CC2)c2ccccc12 | Multidrug and toxin extrusion protein 2 (SLC47A2, Homo sapiens, UniProt Q86VL8) | transporter uptake, inhibitor | HEK293 | 1 µM, 2 min | inhibition | -21%
CCn1cnc2c(=O)[nH]c(N)nc21.NCCNCCN.[Pt+2] | Jurkat | cell growth or viability, WST-1 | – | – | IC50 | > 100 µM
Cc1cc(-c2ccc(C(F)(F)F)cn2)[nH]c1C(=O)N[C@H](CN)c1nc(CO)cs1 | Cf2Th-CCR5 | cell growth or viability, MTS | – | 48 h | CC50 | > 47 µM
COc1ccc(S(=O)(=O)ON=C2C=C(C)C(=O)C(C)=C2)cc1 | LNCaP | cell growth or viability | – | – | CC50 | 3.54 µM
COCCc1ccc(OCC(O)CNC(C)C)cc1 (stereo not drawn) | ABCB1 | – | MDCK-MDR1 | 5 µM | Papp B→A | 31.5 ×10⁻⁶ cm/s
CC1(C)CCC2(CC1)N[C@@H](C(=O)N[C@@H]1CC[C@@H](C(N)=O)OC1)[C@H](c1ccnc(Cl)c1F)[C@]21C(=O)Nc2cc(Cl)ccc21 | ABCB1 | – | Caco-2 | 10 µM, 2 h | efflux ratio | 9.3
O=C(CCCCCCC(=O)Nc1ccc(CC[18F])cc1)NO | LNCaP | – | male nude, tumour | intravenous, 2 h, tumour-bearing | tracer uptake | 1.5 %ID/g
CC1(C)CC(NC(=O)C(=O)Nc2ccc(Cl)cc2)CC(C)(C)N1 | Cf2Th-CCR5 | cell growth or viability, MTS | – | 48 h | CC50 | > 60 µM
